Assay results taken from ChEMBL document CHEMBL4033612, “The Bibenzyl Canniprene Inhibits the Production of Pro-Inflammatory Eicosanoids and Selectively Accumulates in Some Cannabis sativa Strains” (J Nat Prod, 2017).
Active and inactive are the calls of the source. The rule behind the calls is not given here.

How the values were obtained:
[1] = molecular target: T1, Prostaglandin E synthase (Homo sapiens) (UniProt O14684); assay: Inhibition of mPGES-1 in interleukin-1 beta-stimulated human A549 cells microsomal membranes up to 10 uM assessed as reduction in conversion of PGH2 to PGE2 pre-incubated for 15 mins followed by PGH2 substrate addition measured after 1 min by RP-HPLC method; type: cell-based
T1 sequence (whole entry): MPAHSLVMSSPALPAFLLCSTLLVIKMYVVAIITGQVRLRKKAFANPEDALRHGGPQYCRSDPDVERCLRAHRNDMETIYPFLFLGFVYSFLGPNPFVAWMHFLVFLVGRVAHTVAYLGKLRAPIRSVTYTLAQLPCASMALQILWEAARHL
Outline: (§1)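 A549 cells treated with 1 ng/mL IL-1β for 48 h, sonicated, and microsomes isolated at 174000g. Membranes were diluted in 0.1 M potassium phosphate pH 7.4 with 2.5 mM glutathione and given compound or vehicle for 15 min at 4 °C. PGH2 was added and the reaction ran 1 min at 4 °C, then was stopped with FeCl2/citric acid containing 11β-PGE2 internal standard. PGE2 was taken by SPE and measured by RP-HPLC. IC50 by linear interpolation.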

[2] = molecular target: T2, Polyunsaturated fatty acid 5-lipoxygenase (Homo sapiens, UniProt P09917); assay: (§2) Inhibition of human recombinant 5-lipoxygenase expressed in Escherichia coli MV1190 pre-incubated for 10 mins before arachidonic acid substrate addition and measured after 10 mins by RP-HPLC method
T2 sequence (P09917 whole entry): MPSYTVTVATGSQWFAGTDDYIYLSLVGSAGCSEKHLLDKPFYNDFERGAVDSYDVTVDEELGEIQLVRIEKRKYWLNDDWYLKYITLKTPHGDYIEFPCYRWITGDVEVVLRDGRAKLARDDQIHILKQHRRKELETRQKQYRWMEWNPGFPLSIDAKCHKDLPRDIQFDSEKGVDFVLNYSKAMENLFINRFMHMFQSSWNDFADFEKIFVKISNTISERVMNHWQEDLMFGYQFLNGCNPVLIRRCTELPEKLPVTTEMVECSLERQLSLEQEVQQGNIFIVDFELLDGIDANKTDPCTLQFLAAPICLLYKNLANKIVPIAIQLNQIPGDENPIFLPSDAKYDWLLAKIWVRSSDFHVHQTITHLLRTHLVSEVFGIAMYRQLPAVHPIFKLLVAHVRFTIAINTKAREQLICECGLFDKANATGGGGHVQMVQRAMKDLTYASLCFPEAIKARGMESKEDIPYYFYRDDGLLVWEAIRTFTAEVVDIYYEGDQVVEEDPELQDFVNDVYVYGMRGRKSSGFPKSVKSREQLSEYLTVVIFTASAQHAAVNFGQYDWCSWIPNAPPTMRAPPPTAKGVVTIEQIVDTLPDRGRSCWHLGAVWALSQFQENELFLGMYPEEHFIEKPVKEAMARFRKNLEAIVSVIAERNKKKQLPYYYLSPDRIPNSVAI
Outline: (§3)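 5-LO expressed at 27 °C in transformed E. coli, lysed, sonicated, spun at 40000g; supernatant partially purified on ATP-agarose and used at once. Enzyme diluted in ice-cold PBS with 1 mM EDTA and 1 mM ATP, preincubated with compound 10 min at 4 °C, warmed 30 s at 37 °C. Reaction started with 2 mM CaCl2 plus 20 μM AA, 10 min at 37 °C, stopped with methanol. Products analysed by RP-HPLC. IC50 by linear interpolation around 50% activity.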

Prostaglandin E synthase = molecular target: T3, Prostaglandin E synthase (Homo sapiens, UniProt O14684); assay: (§4) Inhibition of mPGES-1 in interleukin-1 beta-stimulated human A549 cells microsomal membranes assessed as reduction in conversion of PGH2 to PGE2 pre-incubated for 15 mins followed by PGH2 substrate addition measured after 1 min by RP-HPLC method; type: cell-based; outline: as §1
T3 sequence (O14684 whole entry): T1 sequence (whole entry)

[3] = molecular target: T4, Polyunsaturated fatty acid 5-lipoxygenase (Homo sapiens) (UniProt P09917); assay: Inhibition of human recombinant 5-lipoxygenase expressed in Escherichia coli MV1190 up to 10 uM pre-incubated for 10 mins before arachidonic acid substrate addition and measured after 10 mins by RP-HPLC method; outline: as §3
T4 sequence (whole entry): T2 sequence (P09917 whole entry)

[4] = molecular target: T1, Prostaglandin E synthase (Homo sapiens); assay: as §4; type: cell-based; outline: as §1
[5] = molecular target: T4, Polyunsaturated fatty acid 5-lipoxygenase (Homo sapiens); assay: as §2; outline: as §3

For `COc1cc(O)c2c(c1)CCC21C=CC(=O)CC1` (stereo not given), the inhibition [1] was “inactive” and the IC50 [2] was 9300 nM.

An IC50 (Prostaglandin E synthase) of 1800 nM and an IC50 [2] of 1300 nM were found for `COc1cc(-c2cc(=O)c3c(O)c(C/C=C(\C)CCC=C(C)C)c(O)cc3o2)ccc1O` in this work.

`COc1cc(O)c2c(c1)CCC21CCC(O)CC1` (stereo not given) was tested, and the inhibition [3] was “inactive” and the inhibition [1] was “inactive”.

`COc1cc(O)cc(CCc2ccc(OC)c(O)c2CC=C(C)C)c1` was tested, and the inhibition [4] was “Dose-dependent effect”, the IC50 (Prostaglandin E synthase) was 10000 nM and the inhibition [5] was “Dose-dependent effect”. The IC50 [2] was 400 nM.
